Data reported in ChEMBL document CHEMBL1144657, “Discovery of heterobicyclic templates for novel metabotropic glutamate receptor subtype 5 antagonists” (Bioorg Med Chem Lett, 2007).
pIC50, pKi: −log10 of the molar value. Active and inactive are the calls of the source. The calls are words filed in the database; no cut-off is given here.

Legend:
Type in all cases: cell membranes
[1] = target: Metabotropic glutamate receptor 5 (Rattus norvegicus) (UniProt P31424); assay: Displacement of [3H]MPEP from mGluR5 in rat brain membrane at 10 uM
Outline: (§1)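 Binding was measured by the NIMH Psychoactive Drug Screening Program in rat brain membranes, with [3H]MPEP as the mGluR5 radioligand. Single-concentration screens are reported as percent inhibition of [3H]MPEP binding at 10 μM, and some compounds were also tested at 100 μM. For selected compounds, IC50 was determined using a previously published protocol.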

[2] = target: Metabotropic glutamate receptor 5 (Rattus norvegicus, UniProt P31424); assay: Displacement of [3H]MPEP from mGluR5 in rat brain membrane
[3] = target: Metabotropic glutamate receptor 5 (Rattus norvegicus) (UniProt P31424); assay: Displacement of [3H]MPEP from mGluR5 in rat brain membrane at 100 uM; outline: as §1

Metabotropic glutamate receptor 5 (Rattus norvegicus), sequence (P31424 21-1203 limits assumed): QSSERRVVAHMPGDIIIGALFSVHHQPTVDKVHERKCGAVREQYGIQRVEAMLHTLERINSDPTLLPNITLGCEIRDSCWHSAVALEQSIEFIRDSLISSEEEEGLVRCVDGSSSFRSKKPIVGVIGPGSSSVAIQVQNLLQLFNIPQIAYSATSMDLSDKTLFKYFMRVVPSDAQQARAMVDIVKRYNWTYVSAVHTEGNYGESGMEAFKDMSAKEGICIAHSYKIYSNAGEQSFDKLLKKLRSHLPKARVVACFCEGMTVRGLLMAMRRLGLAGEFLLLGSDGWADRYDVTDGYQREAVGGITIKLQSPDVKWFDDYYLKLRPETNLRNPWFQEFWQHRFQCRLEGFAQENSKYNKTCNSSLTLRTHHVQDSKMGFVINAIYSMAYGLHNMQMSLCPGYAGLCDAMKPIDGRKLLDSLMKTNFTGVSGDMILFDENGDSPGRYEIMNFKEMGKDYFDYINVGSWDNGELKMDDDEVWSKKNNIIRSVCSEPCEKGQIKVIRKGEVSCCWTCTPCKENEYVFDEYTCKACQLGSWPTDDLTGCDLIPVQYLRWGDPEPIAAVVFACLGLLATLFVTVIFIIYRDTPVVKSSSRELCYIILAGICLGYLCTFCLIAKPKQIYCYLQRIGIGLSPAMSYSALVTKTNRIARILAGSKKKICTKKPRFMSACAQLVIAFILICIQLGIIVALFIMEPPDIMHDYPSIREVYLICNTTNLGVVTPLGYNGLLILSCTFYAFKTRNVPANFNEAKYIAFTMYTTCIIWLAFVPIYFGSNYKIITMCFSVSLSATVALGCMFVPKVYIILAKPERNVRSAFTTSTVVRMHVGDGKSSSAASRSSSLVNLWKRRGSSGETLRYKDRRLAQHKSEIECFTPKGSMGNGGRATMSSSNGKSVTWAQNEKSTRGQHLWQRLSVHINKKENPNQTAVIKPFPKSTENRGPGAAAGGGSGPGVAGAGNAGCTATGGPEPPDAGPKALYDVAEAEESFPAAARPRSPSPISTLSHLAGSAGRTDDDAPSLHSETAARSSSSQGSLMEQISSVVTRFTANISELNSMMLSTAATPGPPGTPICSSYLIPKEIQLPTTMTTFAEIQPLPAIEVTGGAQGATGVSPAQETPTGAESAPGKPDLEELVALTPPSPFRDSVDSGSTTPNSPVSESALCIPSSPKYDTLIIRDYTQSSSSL
Metabotropic glutamate receptor 5, sequence (P31424 whole entry): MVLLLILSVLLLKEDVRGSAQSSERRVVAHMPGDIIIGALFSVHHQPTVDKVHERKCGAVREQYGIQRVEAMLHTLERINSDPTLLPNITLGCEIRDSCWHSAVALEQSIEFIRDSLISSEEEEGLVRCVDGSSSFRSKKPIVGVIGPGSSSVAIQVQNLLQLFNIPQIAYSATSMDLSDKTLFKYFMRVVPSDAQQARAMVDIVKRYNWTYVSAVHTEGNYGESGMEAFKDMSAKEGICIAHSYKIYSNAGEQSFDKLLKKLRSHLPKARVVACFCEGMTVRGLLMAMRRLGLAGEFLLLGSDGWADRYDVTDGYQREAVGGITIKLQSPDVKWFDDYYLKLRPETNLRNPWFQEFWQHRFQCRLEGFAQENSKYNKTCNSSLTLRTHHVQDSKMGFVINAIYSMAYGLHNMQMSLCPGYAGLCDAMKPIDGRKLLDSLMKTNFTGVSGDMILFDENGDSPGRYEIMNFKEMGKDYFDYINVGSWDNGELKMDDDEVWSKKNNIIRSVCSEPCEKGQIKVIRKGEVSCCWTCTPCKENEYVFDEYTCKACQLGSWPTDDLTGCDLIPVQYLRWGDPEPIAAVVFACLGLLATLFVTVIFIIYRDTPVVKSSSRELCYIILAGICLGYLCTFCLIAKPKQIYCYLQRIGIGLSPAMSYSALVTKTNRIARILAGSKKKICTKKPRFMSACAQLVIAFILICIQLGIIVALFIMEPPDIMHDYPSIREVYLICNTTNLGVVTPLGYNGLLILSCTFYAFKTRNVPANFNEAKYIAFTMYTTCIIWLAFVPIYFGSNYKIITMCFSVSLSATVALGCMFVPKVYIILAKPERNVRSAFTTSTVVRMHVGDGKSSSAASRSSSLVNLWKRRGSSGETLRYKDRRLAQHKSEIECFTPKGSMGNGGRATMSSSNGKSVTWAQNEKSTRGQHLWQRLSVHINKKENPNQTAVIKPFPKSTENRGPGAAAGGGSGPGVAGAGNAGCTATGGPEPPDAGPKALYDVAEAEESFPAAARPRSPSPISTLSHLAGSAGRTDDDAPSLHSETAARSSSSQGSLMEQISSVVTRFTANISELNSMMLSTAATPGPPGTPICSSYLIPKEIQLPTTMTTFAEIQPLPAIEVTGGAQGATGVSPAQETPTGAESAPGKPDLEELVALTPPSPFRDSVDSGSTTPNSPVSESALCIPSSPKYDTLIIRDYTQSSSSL

SMILES	Activity [1] [%]	pKi [2]	also measured
Cc1nc2nc(-c3ccccc3)sc2cc1-c1ccc(F)cc1	3		
COc1cc2sc(-c3ccccc3)nc2nc1C	< 1		
COc1cc(OC)nc(-c2ccc3ccc(C)nc3c2)n1		5.27	
Cc1nc2cc(-c3ncccn3)ccc2s1	29		
Cc1ccc2ccc(-c3cccs3)cc2n1	< 1		
Cc1ccc(-c2ccc3ccc(C)nc3c2)nc1	9		
Cc1cc(C)nc(-c2ccc3ccc(C)nc3c2)n1		5.68	
Cc1nc2cc(-c3cccc(Cl)c3)ccc2s1			pIC50 [2]: 4.36
Cc1ccc2ccc(-c3cnccn3)cc2n1		< 4.22	
Cc1ccc2nc(-c3ccccc3)n(CC3CC3)c2n1	< 1		
Cc1ccc2ccc(-c3ncc(F)cn3)cc2n1	> 1		
Cc1ccc2c(n1)nc(-c1ccccc1)n2Cc1ccccc1		< 5.00	
Cc1ccc2ccc(-c3ncccn3)cc2n1		< 4.70	
COc1ccnc(-c2ccc3sc(C)nc3c2)n1	39		
Cc1nc2nc(-c3ccccc3)sc2cc1-c1cccc(Cl)c1	1		
Cc1nc2nc(-c3ccccc3)sc2cc1-c1ccccc1			pIC50 [2]: 4.48

SMILES	Activity [1] [%]	pKi [2]	also measured
Cc1ccc2sc(-c3ccccc3)nc2n1	16		
Cc1nc2nc(-c3ccccc3)sc2cc1-c1cccc(C#N)c1	13		
Cc1ccc2ccc(-c3cccc(C#N)c3)cc2n1		6.96	
Cc1nc2cc(-c3cccc(C#N)c3)ccc2s1		5.68	
Cc1nc2nc(-c3ccccc3)sc2cc1-c1cccs1		< 5.00	
Cc1ccc2ccc(-c3ccccn3)cc2n1	28		
COc1cccc(-c2ccc3sc(C)nc3c2)c1			pIC50 [2]: 4.37
Cc1ccc2ccc(-c3ccccc3)cc2n1	50		
Cc1nc2cc(-c3ccc(F)cc3)ccc2s1			Activity [3]: inactive
Cc1nc2cc(-c3ccccc3)ccc2s1			Activity [3]: inactive
COc1ccnc(-c2ccc3ccc(C)nc3c2)n1		5.81	
Cc1nc2nc(-c3ccccc3)sc2cc1Br	1		
Cc1cccc(-c2ccc3sc(C)nc3c2)n1	17		
Cc1ccc2nc(-c3ccccc3)n(Cc3ccccc3)c2n1		< 5.00	
Cc1ccc2nc(-c3ccccc3)n(C)c2n1	< 1		
Cc1ccc2[nH]c(-c3ccccc3)nc2n1		< 5.00	
